Assay results reported in ChEMBL document CHEMBL1828621, “Single step synthesis of new fused pyrimidine derivatives and their evaluation as potent Aurora-A kinase inhibitors” (Eur J Med Chem, 2011).
≈ marks a conversion by molar mass, not a printed value.

Assays:
[1] = tested on: HCT-116; experiment: Cytotoxicity against human HCT116 cells after 48 hrs by sulforhodamine B method; format: functional, cell-based; details: HCT-116, 48 h
In short: (§1)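 HCT116 colon tumour cells grown in RPMI 1640 with 5% FBS and 2 mM L-glutamine. Seeded at 10,000 cells/well and held 24 h at 37 °C, 5% CO₂ before dosing. Drugs kept as DMSO stocks at 400-fold the top final concentration, diluted in medium with gentamicin, tested at four concentrations for 48 h. Fixed with cold TCA (final 10%) for 60 min at 4 °C, stained with 0.4% SRB, bound dye dissolved in Tris-EDTA, read on an ELISA reader. Extra plates fixed at dosing served as baseline.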

[2] = tested on: HCT-116; experiment: Cytotoxicity against human HCT116 cells assessed as cell survival at 10 ug/ml after 48 hrs by sulforhodamine B method relative to control; format: functional; in short: as §1
[3] = tested on: HCT-116; experiment: Cytotoxicity against human HCT116 cells assessed as cell survival at 1 ug/ml after 48 hrs by sulforhodamine B method relative to control; format: functional; in short: as §1
[4] = tested on: HCT-116; experiment: Cytotoxicity against human HCT116 cells assessed as cell survival at 2.5 ug/ml after 48 hrs by sulforhodamine B method relative to control; format: functional; in short: as §1
[5] = molecular target: T1, Aurora kinase A (Homo sapiens, UniProt O14965); experiment: Inhibition of GST-tagged Aurora A kinase expressed in insect cells assessed as inhibition of [33P]gamma-ATP incorporation in substrate after 60 mins by scintillation counting
T1 sequence (O14965 whole entry): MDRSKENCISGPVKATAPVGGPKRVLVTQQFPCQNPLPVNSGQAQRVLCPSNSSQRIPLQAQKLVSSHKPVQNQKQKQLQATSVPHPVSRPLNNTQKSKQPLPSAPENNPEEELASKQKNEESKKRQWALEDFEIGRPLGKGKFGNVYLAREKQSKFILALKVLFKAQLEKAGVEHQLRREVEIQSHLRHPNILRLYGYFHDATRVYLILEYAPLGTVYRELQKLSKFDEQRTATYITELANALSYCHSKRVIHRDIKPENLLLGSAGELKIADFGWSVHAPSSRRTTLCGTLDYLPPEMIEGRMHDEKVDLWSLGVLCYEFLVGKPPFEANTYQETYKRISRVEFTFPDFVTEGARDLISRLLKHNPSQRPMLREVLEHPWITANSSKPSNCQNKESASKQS
In short: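 Reaction: biotinylated CHOCKtide substrate with ATP/[γ-33P]ATP mix, 60 min at room temperature, in 50 mM HEPES pH 7.5, 10 mM MgCl₂, 1 mM DTT, NaVO₃ and 0.2 mg/mL BSA. Stopped with EDTA/ATP plus streptavidin SPA beads; beads floated on 5 M CsCl and counted for phosphate incorporated into substrate.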

[6] = tested on: HCT-116; experiment: Cytotoxicity against human HCT116 cells assessed as cell survival at 5 ug/ml after 48 hrs by sulforhodamine B method relative to control; format: functional; in short: as §1

SMILES	IC50 [1] [µg/mL]	Ratio [2]	Ratio [3]	Ratio [4]	IC50 ([5]; read-out: IC50) [nM]	Ratio [6]	IC50 [5]
Cc1cc2ncc(S(=O)(=O)c3ccccc3)c(-c3ccccc3)n2n1	> 25	0.597	0.774	0.698	101	0.671	
O=S(=O)(c1ccccc1)c1cnc2cc(-c3ccccc3)nn2c1-c1ccccc1	1.27 (≈ 3.09 µM)	0.377	0.683	0.455	51	0.43	
COc1ccc(-c2cc3ncc(S(=O)(=O)c4ccccc4)c(-c4ccccc4)n3n2)cc1	1.28 (≈ 2.9 µM)	0.217	0.516	0.436	25	0.288	
O=S(=O)(c1ccccc1)c1cnc2cc(-c3ccc(Cl)cc3)nn2c1-c1ccccc1	1.64 (≈ 3.68 µM)	0.42	0.56	0.508	120	0.42	
Cc1nn2c(-c3ccccc3)c(S(=O)(=O)c3ccccc3)cnc2c1Br	2.21 (≈ 5.16 µM)	0.183	0.529	0.373		0.253	Not Active
O=S(=O)(c1ccccc1)c1cnc2c(Br)c(-c3ccccc3)nn2c1-c1ccccc1	1.34 (≈ 2.73 µM)	0.24	0.629	0.42	39	0.271	
O=S(=O)(c1ccccc1)c1cnc2cc(-c3ccccc3)nn2c1-c1ccc(Cl)cc1	> 25	0.797	0.987	0.953		0.894	Not Active
COc1ccc(-c2cc3ncc(S(=O)(=O)c4ccccc4)c(-c4ccc(Cl)cc4)n3n2)cc1	> 25	0.744	0.824	0.794		0.778	Not Active
Cc1ccc(-c2c(S(=O)(=O)c3ccccc3)cnc3cc(-c4ccc(Cl)cc4)nn23)cc1	9.3 (≈ 20.2 µM)	0.333	1	0.665		0.382	Not Active
O=S(=O)(c1ccccc1)c1cnc2nc3ccccc3n2c1-c1ccccc1	> 25	0.82	0.984	0.885		0.845	Not Active
O=S(=O)(c1ccccc1)c1cnc2nc3ccccc3n2c1-c1ccc(Cl)cc1	> 25	0.79	0.95	0.905		0.889	Not Active
O=S(=O)(c1ccccc1)c1cnc2nc3ccccc3n2c1-c1ccc(Br)cc1	16.3 (≈ 35.1 µM)	0.209	1	0.748		0.624	Not Active
O=S(=O)(c1ccccc1)c1cnc2ncnn2c1-c1ccccc1	1.97 (≈ 5.86 µM)	0.256	0.689	0.302	104	0.294	
O=S(=O)(c1ccccc1)c1cnc2ncnn2c1-c1ccc(Cl)cc1	2.15 (≈ 5.8 µM)	0.243	0.786	0.377	9240	0.316	
Cc1ccc(-c2c(S(=O)(=O)c3ccccc3)cnc3cc(-c4ccccc4)nn23)cc1	18 (≈ 42.3 µM)	0.253	1	0.745		0.701	Not Active
Cc1ccc(-c2c(S(=O)(=O)c3ccccc3)cnc3c(Br)c(-c4ccccc4)nn23)cc1	14 (≈ 27.8 µM)	0.309	1	0.701		0.53	Not Active
Cc1ccc(-c2cc3ncc(S(=O)(=O)c4ccccc4)c(-c4ccc(C)cc4)n3n2)cc1	10.5 (≈ 23.9 µM)	0.246	1	0.764		0.408	Not Active
COc1cccc2c1C(=O)c1c(O)c3c(c(O)c1C2=O)C[C@@](O)(C(=O)CO)C[C@@H]3O[C@H]1C[C@H](N)[C@H](O)[C@H](C)O1 [DOXORUBICIN]	1.3 (≈ 2.39 µM)	0.291	0.523	0.439	40	0.42	
